Calls of active or inactive are those of the source. The rule behind the calls is not given here.
Key:
[1] = target: T1, von Hippel-Lindau disease tumor suppressor/Serine/threonine-protein kinase TBK1 (Homo sapiens, UniProt Q9UHD2+P40337); assay: Induction of VHL-mediated TBK1 degradation in human Panc02.13 cells after 16 hrs by Western blot method relative to control; format: cell-based
In short: (§1)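 Panc02.13 cells grown in RPMI-1640 with 15% FBS and 10 units/mL human recombinant insulin, exposed to compound for 16 h. For phospho-IRF3 read-out, TLR3 agonist Poly I:C added for the final 3 h. Cells lysed in RIPA buffer with protease/phosphatase inhibitors, lysates clarified at 16,000g, run on SDS-PAGE and immunoblotted for TBK1, pIRF3 and GAPDH.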
Target sequence in this assay (P40337 whole entry, looked up, one chain of several): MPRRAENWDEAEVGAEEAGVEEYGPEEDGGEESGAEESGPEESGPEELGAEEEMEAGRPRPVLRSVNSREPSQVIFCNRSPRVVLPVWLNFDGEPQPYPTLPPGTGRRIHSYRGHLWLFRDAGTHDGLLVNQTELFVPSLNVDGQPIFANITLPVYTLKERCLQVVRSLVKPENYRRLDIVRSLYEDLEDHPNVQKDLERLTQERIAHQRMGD

[2] = target: T1, von Hippel-Lindau disease tumor suppressor/Serine/threonine-protein kinase TBK1; assay: Induction of VHL-mediated TBK1 degradation in human Panc02.13 cells after 16 hrs by Western blot method; format: cell-based
In short: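 For phospho-IRF3 read-out, TLR3 agonist Poly I:C added for the final 3 h. Cells lysed in RIPA buffer with protease/phosphatase inhibitors, lysates clarified at 16,000g, run on SDS-PAGE and immunoblotted for TBK1, pIRF3 and GAPDH.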
Target sequence in this assay (P40337 whole entry, one chain of several): as the sequence (P40337 whole entry, looked up, one chain of several) above

[3] = target: T1, von Hippel-Lindau disease tumor suppressor/Serine/threonine-protein kinase TBK1; assay: Induction of VHL-mediated TBK1 degradation in human A549 cells harboring K-Ras mutant at 100 nM after 16 hrs by Western blot method; format: cell-based
Target sequence in this assay (P40337 whole entry, looked up, one chain of several): as above

[4] = target: von Hippel-Lindau disease tumor suppressor/Elongin-C/Elongin-B/HIF1A (Homo sapiens, UniProt P40337+Q15369+Q15370+Q16665); assay: Inhibition of His-tagged VHL/elongin B/elongin C (unknown origin) interaction with HIF1alpha preincubated for 10 mins followed by fluorescin labelled HIF1alpha peptide addition measured after 2 hrs by fluorescence polarization assay; format: protein-complex assay
von Hippel-Lindau disease tumor suppressor/Elongin-C/Elongin-B/HIF1A, sequence (P40337 whole entry, looked up): as the sequence (P40337 whole entry, looked up, one chain of several) above
von Hippel-Lindau disease tumor suppressor/Elongin-C/Elongin-B/HIF1A, sequence (Q15369 whole entry, looked up): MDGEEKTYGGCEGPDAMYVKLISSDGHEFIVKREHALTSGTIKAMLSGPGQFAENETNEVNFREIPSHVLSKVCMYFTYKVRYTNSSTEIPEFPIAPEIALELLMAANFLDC
von Hippel-Lindau disease tumor suppressor/Elongin-C/Elongin-B/HIF1A, sequence (Q15370 whole entry, looked up): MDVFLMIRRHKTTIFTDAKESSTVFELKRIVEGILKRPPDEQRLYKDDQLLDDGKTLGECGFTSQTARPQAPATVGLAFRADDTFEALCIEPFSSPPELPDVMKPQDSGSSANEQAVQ
von Hippel-Lindau disease tumor suppressor/Elongin-C/Elongin-B/HIF1A, sequence (Q16665 whole entry, looked up): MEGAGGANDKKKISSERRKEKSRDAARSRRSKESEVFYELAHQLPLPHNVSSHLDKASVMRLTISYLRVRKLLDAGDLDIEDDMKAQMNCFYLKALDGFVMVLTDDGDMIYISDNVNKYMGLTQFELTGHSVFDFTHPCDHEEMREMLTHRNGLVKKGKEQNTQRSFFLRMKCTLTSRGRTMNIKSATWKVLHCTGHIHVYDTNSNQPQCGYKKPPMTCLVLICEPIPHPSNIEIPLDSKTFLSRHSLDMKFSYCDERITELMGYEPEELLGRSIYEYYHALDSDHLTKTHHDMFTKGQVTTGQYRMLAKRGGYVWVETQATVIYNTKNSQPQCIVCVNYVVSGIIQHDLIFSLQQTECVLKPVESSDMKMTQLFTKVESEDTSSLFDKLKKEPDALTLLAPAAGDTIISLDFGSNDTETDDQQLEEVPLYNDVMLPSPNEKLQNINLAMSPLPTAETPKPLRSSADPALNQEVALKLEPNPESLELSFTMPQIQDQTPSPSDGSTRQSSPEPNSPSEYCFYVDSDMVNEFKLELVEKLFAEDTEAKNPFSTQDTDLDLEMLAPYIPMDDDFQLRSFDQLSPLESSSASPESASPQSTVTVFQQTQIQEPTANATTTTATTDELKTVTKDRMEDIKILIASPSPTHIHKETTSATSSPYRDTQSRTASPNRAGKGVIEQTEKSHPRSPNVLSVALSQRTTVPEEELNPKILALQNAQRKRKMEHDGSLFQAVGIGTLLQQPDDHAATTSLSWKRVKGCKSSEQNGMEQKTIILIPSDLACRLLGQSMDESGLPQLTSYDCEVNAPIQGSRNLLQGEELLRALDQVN
In short: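 VHL coexpressed and copurified with Elongin B and C (VCB). Compound preincubated 10 min with VHL in 50 mM Tris pH 7.5, 200 mM NaCl, 2 mM DTT, 1% DMSO. Polarization converted to percent binding against control wells; IC50 from four-parameter fit.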

[5] = target: T1, von Hippel-Lindau disease tumor suppressor/Serine/threonine-protein kinase TBK1; assay: Induction of VHL-mediated TBK1 degradation in human Panc02.13 cells at 100 nM after 16 hrs in presence of (2S,4R)-1-((S)-2-acetamido-3,3-dimethylbutanoyl)-4-hydroxy-N-(4-(4-methylthiazol-5-yl)benzyl)pyrrolidine-2-carboxamide by Western blot method; format: cell-based; in short: as §1
Target sequence in this assay (P40337 whole entry, looked up, one chain of several): as the sequence (P40337 whole entry, looked up, one chain of several) above

[6] = target: T1, von Hippel-Lindau disease tumor suppressor/Serine/threonine-protein kinase TBK1; assay: Induction of VHL-mediated TBK1 degradation in human Panc02.13 cells at 100 nM after 16 hrs in presence of proteosome inhibitor carfilzomib by Western blot method; format: cell-based; in short: as §1
Target sequence in this assay (P40337 whole entry, looked up, one chain of several): as above

[7] = target: von Hippel-Lindau disease tumor suppressor/Inhibitor of nuclear factor kappa-B kinase subunit epsilon (Homo sapiens) (UniProt Q14164+P40337); assay: Induction of VHL-mediated IKKepsilon degradation in human Panc02.13 cells up to 3 uM after 16 hrs by Western blot method; format: cell-based
von Hippel-Lindau disease tumor suppressor/Inhibitor of nuclear factor kappa-B kinase subunit epsilon (Homo sapiens), sequence (P40337 whole entry, looked up): as the sequence (P40337 whole entry, looked up, one chain of several) above
von Hippel-Lindau disease tumor suppressor/Inhibitor of nuclear factor kappa-B kinase subunit epsilon (Homo sapiens), sequence (Q14164 whole entry, looked up): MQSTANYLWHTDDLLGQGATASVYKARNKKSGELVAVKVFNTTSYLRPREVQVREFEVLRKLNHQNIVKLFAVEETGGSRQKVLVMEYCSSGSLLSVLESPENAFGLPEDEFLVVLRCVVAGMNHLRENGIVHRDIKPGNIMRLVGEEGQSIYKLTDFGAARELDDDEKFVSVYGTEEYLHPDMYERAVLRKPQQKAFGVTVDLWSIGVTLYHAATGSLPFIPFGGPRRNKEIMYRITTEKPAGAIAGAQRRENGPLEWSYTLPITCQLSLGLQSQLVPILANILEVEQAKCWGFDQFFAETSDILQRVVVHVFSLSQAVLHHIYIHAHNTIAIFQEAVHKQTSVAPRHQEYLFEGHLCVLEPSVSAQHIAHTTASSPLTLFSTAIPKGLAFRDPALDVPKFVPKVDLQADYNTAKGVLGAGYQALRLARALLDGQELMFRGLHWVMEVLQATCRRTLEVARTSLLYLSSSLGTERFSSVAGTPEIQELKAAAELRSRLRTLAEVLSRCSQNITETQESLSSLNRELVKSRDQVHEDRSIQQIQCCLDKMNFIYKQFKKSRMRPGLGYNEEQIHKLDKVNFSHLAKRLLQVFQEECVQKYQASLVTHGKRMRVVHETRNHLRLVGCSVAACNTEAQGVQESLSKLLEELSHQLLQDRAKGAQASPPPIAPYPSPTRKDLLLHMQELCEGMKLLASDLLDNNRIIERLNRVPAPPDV

[8] = target: T1, von Hippel-Lindau disease tumor suppressor/Serine/threonine-protein kinase TBK1; assay: Induction of VHL-mediated TBK1 degradation in human H23 cells harboring K-Ras mutant at 100 to 300 nM after 16 hrs by Western blot method; format: cell-based
Target sequence in this assay (P40337 whole entry, looked up, one chain of several): as the sequence (P40337 whole entry, looked up, one chain of several) above

[9] = target: T1, von Hippel-Lindau disease tumor suppressor/Serine/threonine-protein kinase TBK1; assay: Induction of VHL-mediated TBK1 degradation in human H1792 cells harboring K-Ras mutant at 100 to 300 nM after 16 hrs by Western blot method; format: cell-based
Target sequence in this assay (P40337 whole entry, looked up, one chain of several): as above

[10] = target: T1, von Hippel-Lindau disease tumor suppressor/Serine/threonine-protein kinase TBK1; assay: Induction of VHL-mediated TBK1 degradation in human H2110 cells harboring wild-type K-Ras at 100 to 300 nM after 16 hrs by Western blot method; format: cell-based
[11] = target: T1, von Hippel-Lindau disease tumor suppressor/Serine/threonine-protein kinase TBK1; assay: Induction of VHL-mediated TBK1 degradation in human HCC827 cells harboring wild-type K-Ras at 100 to 300 nM after 16 hrs by Western blot method; format: cell-based
NCI-H23 = assay: Antiproliferative activity against human H23 cells harboring K-Ras mutant at 10 uM after 72 hrs by CellTiter-Glo assay; format: functional, cell-based
In short: (§2)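 Lung cancer lines seeded at 5000 cells/well; after 24 h, compound added as 3-fold dilutions (10 μM top final concentration, 0.1% DMSO final). Incubated 72 h, then viability read by CellTiter-Glo luminescence.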

A549 = assay: Antiproliferative activity against human A549 cells harboring K-Ras mutant at 10 uM after 72 hrs by CellTiter-Glo assay; format: functional, cell-based; in short: as §2
NCI-H1792 = assay: Antiproliferative activity against human NCI-H1792 cells harboring K-Ras mutant at 10 uM after 72 hrs by CellTiter-Glo assay; format: functional, cell-based; in short: as §2
Homo sapiens = species on record: Homo sapiens; assay: Antiproliferative activity against human NCI-H2110 cells harboring wild-type K-Ras at 10 uM after 72 hrs by CellTiter-Glo assay; format: functional, cell-based; in short: as §2
HCC827 = assay: Antiproliferative activity against human HCC827 cells harboring wild-type K-Ras at 10 uM after 72 hrs by CellTiter-Glo assay; format: functional, cell-based; in short: as §2
[12] = target: T1, von Hippel-Lindau disease tumor suppressor/Serine/threonine-protein kinase TBK1; assay: Induction of VHL-mediated TBK1 degradation in human Panc02.13 cells at 100 nM after 16 hrs by Western blot method; format: cell-based; in short: as §1
[13] = target: T1, von Hippel-Lindau disease tumor suppressor/Serine/threonine-protein kinase TBK1; assay: Induction of VHL-mediated TBK1 degradation in human Panc02.13 cells assessed as decrease in Poly(I:C)-induced in IRF3 phosphorylation at 100 nM preincubated for 16 hrs followed by Poly I:C addition measured after 3 hrs by Western blot method; format: cell-based; in short: as §1
[14] = target: T2, Serine/threonine-protein kinase TBK1 (Homo sapiens, UniProt Q9UHD2); assay: Binding affinity to human full length wild-type TBK1 expressed in mammalian expression system
T2 sequence (Q9UHD2 whole entry): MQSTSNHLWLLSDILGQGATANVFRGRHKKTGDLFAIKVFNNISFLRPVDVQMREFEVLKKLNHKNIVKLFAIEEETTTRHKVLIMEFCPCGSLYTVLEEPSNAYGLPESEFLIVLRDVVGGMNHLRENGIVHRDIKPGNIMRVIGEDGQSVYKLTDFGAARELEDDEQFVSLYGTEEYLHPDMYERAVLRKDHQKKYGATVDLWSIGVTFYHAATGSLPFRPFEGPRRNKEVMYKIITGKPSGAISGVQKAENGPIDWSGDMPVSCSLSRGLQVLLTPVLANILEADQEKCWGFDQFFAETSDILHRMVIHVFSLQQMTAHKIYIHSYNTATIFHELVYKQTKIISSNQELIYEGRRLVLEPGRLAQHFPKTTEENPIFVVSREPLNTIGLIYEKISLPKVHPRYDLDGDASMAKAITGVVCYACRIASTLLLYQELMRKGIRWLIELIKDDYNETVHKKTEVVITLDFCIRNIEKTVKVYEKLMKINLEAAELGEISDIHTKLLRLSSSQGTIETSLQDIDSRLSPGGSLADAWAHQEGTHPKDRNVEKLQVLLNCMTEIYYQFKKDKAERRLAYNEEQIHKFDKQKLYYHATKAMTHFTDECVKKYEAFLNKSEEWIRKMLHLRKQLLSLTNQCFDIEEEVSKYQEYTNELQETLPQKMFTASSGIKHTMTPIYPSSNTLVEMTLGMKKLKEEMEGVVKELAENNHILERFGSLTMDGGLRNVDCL

[15] = target: T1, von Hippel-Lindau disease tumor suppressor/Serine/threonine-protein kinase TBK1; assay: Induction of VHL-mediated TBK1 degradation in human Panc02.13 cells at 1 uM after 16 hrs by Western blot method; format: cell-based
In short: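 Panc02.13 cells grown in RPMI-1640 with 15% FBS and 10 units/mL human recombinant insulin; compound exposure 16 h, with TLR3 agonist Poly I:C added for the final 3 h. Cells lysed in RIPA buffer with protease and phosphatase inhibitors, lysates clarified at 16,000g for 10 min, resolved by SDS-PAGE and immunoblotted for TBK1, with GAPDH as loading control.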

[16] = target: T1, von Hippel-Lindau disease tumor suppressor/Serine/threonine-protein kinase TBK1; assay: Induction of VHL-mediated TBK1 degradation in human Panc02.13 cells at 0.1 to 1 uM after 16 hrs by Western blot method; format: cell-based; in short: as §1
[17] = target: T3, Serine/threonine-protein kinase TBK1 (Homo sapiens) (UniProt Q9UHD2); assay: Antagonist activity at TBK1 in human Panc02.13 cells assessed as decrease in Poly(I:C)-induced IRF3 phosphorylation preincubated for 16 hrs followed by Poly I:C addition measured after 3 hrs by Western blot method; format: cell-based; in short: as §1
T3 sequence (whole entry): T2 sequence (Q9UHD2 whole entry)

With `Cc1ncsc1-c1ccc(CNC(=O)[C@@H]2C[C@@H](O)CN2C(=O)[C@@H](NC(=O)COCCCOCCCCOCCCOc2ccc(Nc3ncc(Br)c(NCCCN(C)C(=O)C4CCC4)n3)cc2)C(C)(C)C)cc1` the Emax [1] was 96%, the DC50 [2] was 0.009 to 0.012 µM and the Activity [3] was “Active”. For the same compound, the IC50 [4] was 4.9 µM, the Activity [5] was “inactive” and the Activity [6] was “inactive”. The Activity [7] was “inactive”, the Activity [8] was “Active” and the Activity [9] was “Active”. For the same compound, the Activity [10] was “Active”, the Activity [11] was “Active” and the Activity (NCI-H23) was “inactive”. The Activity (A549) was “inactive”, the Activity (NCI-H1792) was “inactive” and the Activity (Homo sapiens) was “inactive”. For the same compound, the Activity (HCC827) was “inactive”, the Activity [12] was “Active” and the Activity [13] was “Active”.
For `CCOc1ccc(Nc2ncc(Br)c(NCCCN(C)C(=O)C3CCC3)n2)cc1`, the Kd [14] was 0.0013 µM, the DC50 [2] was greater than 1 µM and the Activity [15] was “inactive”.
`Cc1ncsc1-c1ccc(CNC(=O)[C@@H]2C[C@H](O)CN2C(=O)[C@@H](NC(=O)COCCCOCCCCOCCCOc2ccc(Nc3ncc(Br)c(NCCCN(C)C(=O)C4CCC4)n3)cc2)C(C)(C)C)cc1` was tested, and the Kd [14] was 0.0059 µM, the IC50 [4] was greater than 100 µM and the Activity [16] was “inactive”. For the same compound, the inhibition [17] was “Active”.
`Cc1ncsc1-c1ccc(CNC(=O)[C@@H]2C[C@@H](O)CN2C(=O)CNC(=O)COCCCOCCCCOCCCOc2ccc(Nc3ncc(Br)c(NCCCN(C)C(=O)C4CCC4)n3)cc2)cc1` gave an Emax [1] of 0%, a DC50 [2] greater than 1 µM and an IC50 [4] greater than 100 µM.
